The target in data set [1] is T1, Fibroblast growth factor receptor (Homo sapiens) (UniProt P22607+P11362+P22455+P21802). Briefly: Induction of FGFR degradation in human KATO III stomach cancer cell line assessed as reduction in PLCgamma phosphorylation at 50 nM measured for 6 hrs. It is filed as cell-based. The procedure, abridged: (§1)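 KATO III cells incubated 6 h with 50 nM compound, then stimulated with FGF1 for 10 min; pFGFR, pPLCγ1 (Tyr783) and pFRS2α immunoblotted.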

The test system of data set [2] is SNU-16. Briefly: Antitumor activity against human SNU-16 cells xenografted in BALB/c nude mouse assessed as reduction in PLCgamma phosphorylation in tumor at 20 mg/kg, po measured at 4 hrs. It is filed as functional, organism-based. The procedure, abridged:
(§2)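 Female BALB/c nude mice, 5 weeks old (20–22 g), s.c. right-flank SNU-16 implants, randomized by body weight into groups (n = 5) once tumours reached 50–100 mm3. Dosing 20 mg/kg/day intragastric in 0.5% CMC-Na for 15 d; vehicle controls. Tumour width and length measured every 2 days; tumours harvested 4 h after last dose and lysates immunoblotted for pFGFR, FGFR2, pPLCγ, pErk.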

The target in data set [3] is T2, Protein cereblon/Fibroblast growth factor receptor 2 (Homo sapiens, UniProt P21802+Q96SW2). Briefly: PROTAC activity at CRBN/FGFR2 in human KATO III stomach cancer cell line assessed as FGFR2 degradation by measuring FGFR2 expression level at 0.5 to 100 nM measured for 6 hrs by Western blotting analysis. It is filed as cell-based. Conditions: dose 0.5-100 nM. The procedure, abridged: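 KATO III cells treated 6 h across 0.5–10,000 nM (DMSO stock, final DMSO below 0.5%); FGFR2 immunoblotted, quantified as FGFR2/β-actin ratio normalized to DMSO-treated cells, three independent biological experiments; DC50 and Dmax derived from the curve.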

The target in data set [4] is Fibroblast growth factor receptor 2 (Homo sapiens) (UniProt P21802). Briefly: Inhibition of partial length human FGFR2 at 1000 nM by KINOMEscan analysis relative to control. The method in brief: (§3)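 97-kinase scanEDGE panel screened at 1000 nM; results reported as % Ctrl, lower values meaning stronger inhibition.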
Data set [5] has as its target Macrophage colony-stimulating factor 1 receptor (Homo sapiens) (UniProt P07333). Nature of the data set: Inhibition of partial length human CSF1R at 1000 nM by KINOMEscan analysis relative to control. The method in brief: as §3
For data set [6], the target named is T2, Protein cereblon/Fibroblast growth factor receptor 2. Nature of the data set: PROTAC activity at CRBN/FGFR2 in human KATO III stomach cancer cell line at 100 nM measured for 6 hrs by Western blot analysis relative to control. It is filed as cell-based. The method in brief:
(§4)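 KATO III cells treated for 6 h at the stated concentrations, added from 10 mM DMSO stocks (final DMSO below 0.5%). Cells were washed with PBS and lysed in 2× loading buffer, then run on SDS-PAGE and blotted to PVDF. Anti-FGFR2 was applied overnight at 4 °C, with ECL detection. FGFR2 was expressed as FGFR2/β-actin, normalized to DMSO-treated cells, from three independent biological experiments.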

For data set [7], the target named is Fibroblast growth factor receptor 3 (Homo sapiens) (UniProt P22607). Briefly: Induction of FGFR3 degradation in human MCF7 cells at 100 nM measured for 6 hrs Western blot analysis. It is filed as cell-based. The procedure, abridged:
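NCI-H1581 (FGFR1), MCF7 (FGFR3) and Huh7 (FGFR4) cells, which endogenously express the isoforms, treated with 100 nM for 6 h; isoform levels by Western blot against β-actin, three biologically independent experiments.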

The subject of a further data set is BaF3. Nature of the data set: Antiproliferative activity against mouse BaF3 cells expressing Tel-FGFR3 assessed as cell growth inhibition measured after 72 hrs by celltiter-glo reagent based assay. Conditions: BaF3, 72 h. It is filed as functional. The method in brief: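 Ba/F3 cells stably expressing cytoplasmic TEL-FGFR1, -2, -3 or -4 fusions were treated in 96-well format, final DMSO 0.1%, for 72 h. Viability read by CellTiter-Glo luminescence after 10 min at room temperature. Inhibition calculated from blank- and control-corrected RLU; IC50 from 4-parameter concentration–response fit.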

Data set [8] addresses T2, Protein cereblon/Fibroblast growth factor receptor 2. Briefly: PROTAC activity at CRBN/FGFR2 in human KATO III stomach cancer cell line assessed as FGFR2 degradation measured for 6 hrs by immunoblot analysis. It is filed as cell-based. The method in brief: as §4
Data set [9] addresses T1, Fibroblast growth factor receptor (Homo sapiens). Nature of the data set: Induction of FGFR degradation in human KATO III stomach cancer cell line assessed as reduction in FRS2 phosphorylation at 50 nM measured for 6 hrs. It is filed as cell-based. The procedure, abridged: as §1
Data set [10] concerns KATO III stomach cancer cell line. Nature of the data set: Antiproliferative activity against human KATO III stomach cancer cell line assessed as reduction in cell viability measured for 72 hrs by celltiter-glo reagent based assay. It is filed as functional. The procedure, abridged:
(§5)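 Cancer lines KATO III, SNU16, NCI-H716, NCI-H1975, MV-4-11 and HEK293T treated 72 h; antiproliferative IC50 given as mean ± s.d. from three independent biological experiments.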

Data set [11] can be described thus: Antiproliferative activity against human HEK293T cells assessed as reduction in cell viability measured for 72 hrs by celltiter-glo reagent based assay. It is filed as toxicity, HEK-293T. The method in brief:
as §5

For data set [12], the system named is KATO III stomach cancer cell line. Briefly: Induction of cell cycle arrest in human KATO III stomach cancer cell line assessed as accumulation of cells at G0/G1 phase […] by flow cytometry analysis. It is filed as functional, cell-based. The method in brief: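 KATO III cells harvested with EDTA-free trypsin, fixed in cold 70% ethanol overnight at −20 °C, stained with DNA staining solution 30 min at room temperature, analysed by flow cytometry.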

Data set [13] is described as follows: Toxicity in ICR mouse assessed as change in liver weight at 20 mg/kg, po measured for 30 days. It is filed as organism-based. Particulars: in vivo, 720 h, time 30 day. The method in brief:
(§6)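 ICR mice (n = 6) were dosed orally at 20 mg/kg/day for 30 days, alongside vehicle-treated controls. Mortality and clinical signs were checked daily. At the end, body and organ weights were recorded. Heart, liver, spleen, lung and kidney were examined by hematoxylin and eosin staining.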

The nature of data set [14]: Toxicity in ICR mouse assessed as change in spleen weight at 20 mg/kg, po measured for 30 days. It is filed as organism-based. Particulars: in vivo, 720 h, time 30 day. The procedure, abridged:
as §6

Data set [15] is described as follows: Toxicity in ICR mouse assessed as change in kidney weight at 20 mg/kg, po measured for 30 days. Conditions: in vivo, 720 h, time 30 day. It is filed as organism-based. The method in brief: as §6
Data set [16] is described as follows: Nephrotoxicity in ICR mouse assessed as effect on creatinine level at 20 mg/kg, po measured for 30 days. It is filed as toxicity, organism-based. Particulars: in vivo, 720 h, time 30 day. The procedure, abridged:
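ICR mice given 20 mg/kg/day orally for 30 days (n = 6), vehicle controls; mortality and clinical signs checked daily, then AST/ALT and creatinine, organ weights, haematology and H&E of heart, liver, spleen, lung, kidney.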

Data set [17] is described as follows: Toxicity in ICR mouse assessed as morphological changes in lung at 20 mg/kg, po measured for 30 days by hematoxyin-eosin staining based analysis. It is filed as organism-based. Conditions: in vivo, 720 h, time 30 day. The method in brief:
as §6

Data set [18] concerns SNU-16. Nature of the data set: Antitumor activity against human SNU-16 cells xenografted in BALB/c nude mouse assessed as tumor growth inhibition at 20 mg/kg, po administered for 15 days and measured on day 2. It is filed as functional. Conditions: SNU-16, 48 h, time 2 day, read-out: TGI. The method in brief: as §2
Data set [19] concerns SNU-16. Briefly: Antitumor activity against human SNU-16 cells xenografted in BALB/c nude mouse assessed as reduction in ERK1/2 phosphorylation in tumor at 20 mg/kg, po measured at 4 hrs. It is filed as functional, organism-based. The method in brief: as §2
Data set [20] can be described thus: Cmax in mouse at 3 mg/kg, iv measured at 0.083 to 24 hrs by LC-MS/MS analysis. Conditions: in vivo.
A short description of data set [21]: AUC (0 to infinity) in mouse at 20 mg/kg, po measured at 0.25 to 24 hrs by LC-MS/MS analysis. Particulars: in vivo.

Calls of active or inactive are those of the source. The rule behind the calls is not given here.

T2 sequence (P21802 22-821 limits assumed): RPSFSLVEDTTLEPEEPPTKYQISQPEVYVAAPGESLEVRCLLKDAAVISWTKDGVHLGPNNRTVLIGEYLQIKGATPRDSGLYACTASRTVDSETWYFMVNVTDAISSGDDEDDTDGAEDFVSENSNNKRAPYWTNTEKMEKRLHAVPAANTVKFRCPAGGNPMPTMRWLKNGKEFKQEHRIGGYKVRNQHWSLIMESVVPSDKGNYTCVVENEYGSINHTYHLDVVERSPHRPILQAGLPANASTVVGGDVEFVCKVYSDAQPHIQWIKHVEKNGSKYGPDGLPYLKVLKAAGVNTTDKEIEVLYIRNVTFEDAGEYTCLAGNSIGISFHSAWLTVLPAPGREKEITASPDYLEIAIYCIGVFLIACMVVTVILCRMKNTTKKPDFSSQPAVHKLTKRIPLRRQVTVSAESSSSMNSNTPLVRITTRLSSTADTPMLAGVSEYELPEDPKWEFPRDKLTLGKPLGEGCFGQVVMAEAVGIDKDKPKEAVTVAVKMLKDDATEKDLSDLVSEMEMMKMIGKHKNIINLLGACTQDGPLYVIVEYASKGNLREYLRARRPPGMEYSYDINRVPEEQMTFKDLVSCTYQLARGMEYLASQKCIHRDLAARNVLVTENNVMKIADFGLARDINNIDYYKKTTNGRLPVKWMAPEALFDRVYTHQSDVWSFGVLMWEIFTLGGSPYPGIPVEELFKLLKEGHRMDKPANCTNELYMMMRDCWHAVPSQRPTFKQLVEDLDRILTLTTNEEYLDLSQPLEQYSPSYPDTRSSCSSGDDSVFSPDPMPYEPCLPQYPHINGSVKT
T2 sequence (Q96SW2 whole entry partner): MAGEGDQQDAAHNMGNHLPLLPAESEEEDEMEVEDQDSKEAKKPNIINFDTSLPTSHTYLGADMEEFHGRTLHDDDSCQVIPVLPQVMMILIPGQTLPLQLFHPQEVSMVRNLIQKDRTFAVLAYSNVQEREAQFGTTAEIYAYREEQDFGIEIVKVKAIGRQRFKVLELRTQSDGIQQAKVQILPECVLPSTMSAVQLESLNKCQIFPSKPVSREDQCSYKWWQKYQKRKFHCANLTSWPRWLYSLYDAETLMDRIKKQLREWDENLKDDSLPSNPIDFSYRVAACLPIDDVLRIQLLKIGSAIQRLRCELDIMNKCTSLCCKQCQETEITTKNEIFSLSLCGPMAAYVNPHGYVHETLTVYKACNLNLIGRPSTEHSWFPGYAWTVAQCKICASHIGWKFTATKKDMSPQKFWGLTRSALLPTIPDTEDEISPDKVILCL
T1 sequence (P11362 whole entry, looked up): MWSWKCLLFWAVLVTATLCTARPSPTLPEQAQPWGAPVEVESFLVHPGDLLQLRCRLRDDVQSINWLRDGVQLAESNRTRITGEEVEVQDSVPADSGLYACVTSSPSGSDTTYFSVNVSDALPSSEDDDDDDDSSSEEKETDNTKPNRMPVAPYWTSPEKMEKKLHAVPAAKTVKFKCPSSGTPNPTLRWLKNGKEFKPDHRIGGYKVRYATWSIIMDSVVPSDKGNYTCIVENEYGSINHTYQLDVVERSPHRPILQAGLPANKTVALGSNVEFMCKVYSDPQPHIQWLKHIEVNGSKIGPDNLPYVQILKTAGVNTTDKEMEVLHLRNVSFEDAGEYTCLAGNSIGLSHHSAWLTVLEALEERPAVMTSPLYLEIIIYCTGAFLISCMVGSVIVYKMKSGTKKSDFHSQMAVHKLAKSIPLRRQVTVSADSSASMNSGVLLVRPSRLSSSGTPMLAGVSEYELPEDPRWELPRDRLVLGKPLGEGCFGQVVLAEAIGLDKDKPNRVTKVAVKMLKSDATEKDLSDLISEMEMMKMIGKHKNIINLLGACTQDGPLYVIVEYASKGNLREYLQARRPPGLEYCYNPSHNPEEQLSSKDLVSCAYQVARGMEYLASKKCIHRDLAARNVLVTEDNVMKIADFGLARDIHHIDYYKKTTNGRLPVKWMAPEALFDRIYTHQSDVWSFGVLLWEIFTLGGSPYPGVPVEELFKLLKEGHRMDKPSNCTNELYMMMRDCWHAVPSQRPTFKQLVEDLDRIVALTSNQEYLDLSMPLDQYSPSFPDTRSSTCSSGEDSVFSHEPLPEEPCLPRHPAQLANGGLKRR
T1 sequence (P21802 whole entry, looked up): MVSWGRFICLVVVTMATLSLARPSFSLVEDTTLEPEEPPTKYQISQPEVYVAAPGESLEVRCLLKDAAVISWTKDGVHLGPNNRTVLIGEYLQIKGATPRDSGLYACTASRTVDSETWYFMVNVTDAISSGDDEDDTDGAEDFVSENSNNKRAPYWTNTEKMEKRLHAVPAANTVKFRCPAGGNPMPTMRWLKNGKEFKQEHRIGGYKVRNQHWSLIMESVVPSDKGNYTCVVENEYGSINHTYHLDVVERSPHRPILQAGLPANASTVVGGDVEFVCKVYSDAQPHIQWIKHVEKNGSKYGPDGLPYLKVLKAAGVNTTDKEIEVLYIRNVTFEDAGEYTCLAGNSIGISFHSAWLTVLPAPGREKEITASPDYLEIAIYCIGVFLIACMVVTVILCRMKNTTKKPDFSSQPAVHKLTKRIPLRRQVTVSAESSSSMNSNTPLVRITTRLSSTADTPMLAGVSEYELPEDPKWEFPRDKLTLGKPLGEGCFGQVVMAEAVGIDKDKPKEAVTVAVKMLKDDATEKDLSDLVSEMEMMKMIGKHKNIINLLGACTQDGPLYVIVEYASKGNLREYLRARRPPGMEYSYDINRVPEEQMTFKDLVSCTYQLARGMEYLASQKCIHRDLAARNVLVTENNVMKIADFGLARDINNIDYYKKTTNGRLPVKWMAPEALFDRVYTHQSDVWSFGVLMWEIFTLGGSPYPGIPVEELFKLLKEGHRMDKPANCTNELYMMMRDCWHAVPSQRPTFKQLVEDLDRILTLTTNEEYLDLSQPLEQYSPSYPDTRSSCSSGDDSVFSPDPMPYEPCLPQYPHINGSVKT
T1 sequence (P22455 whole entry, looked up): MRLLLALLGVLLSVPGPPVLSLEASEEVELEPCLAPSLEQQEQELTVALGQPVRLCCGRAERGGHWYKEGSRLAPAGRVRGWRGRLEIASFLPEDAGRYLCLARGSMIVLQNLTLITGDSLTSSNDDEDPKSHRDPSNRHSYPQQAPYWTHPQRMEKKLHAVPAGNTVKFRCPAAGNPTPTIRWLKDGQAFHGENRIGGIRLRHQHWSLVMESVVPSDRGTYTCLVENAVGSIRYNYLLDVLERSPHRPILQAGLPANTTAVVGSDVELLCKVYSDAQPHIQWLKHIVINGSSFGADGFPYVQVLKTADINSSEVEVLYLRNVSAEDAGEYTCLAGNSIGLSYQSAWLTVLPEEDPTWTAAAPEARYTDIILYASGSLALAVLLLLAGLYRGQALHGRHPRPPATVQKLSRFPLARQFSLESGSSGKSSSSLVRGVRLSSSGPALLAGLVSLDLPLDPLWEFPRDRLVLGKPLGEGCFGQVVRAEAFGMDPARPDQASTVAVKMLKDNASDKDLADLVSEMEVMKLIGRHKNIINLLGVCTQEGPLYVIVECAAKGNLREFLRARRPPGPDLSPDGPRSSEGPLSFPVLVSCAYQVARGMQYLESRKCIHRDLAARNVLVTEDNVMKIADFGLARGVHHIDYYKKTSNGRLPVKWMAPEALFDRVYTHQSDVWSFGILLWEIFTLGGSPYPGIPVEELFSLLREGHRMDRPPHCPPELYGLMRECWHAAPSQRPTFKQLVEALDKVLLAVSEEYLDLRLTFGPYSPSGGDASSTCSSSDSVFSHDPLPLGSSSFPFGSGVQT
T1 sequence (P22607 whole entry, looked up): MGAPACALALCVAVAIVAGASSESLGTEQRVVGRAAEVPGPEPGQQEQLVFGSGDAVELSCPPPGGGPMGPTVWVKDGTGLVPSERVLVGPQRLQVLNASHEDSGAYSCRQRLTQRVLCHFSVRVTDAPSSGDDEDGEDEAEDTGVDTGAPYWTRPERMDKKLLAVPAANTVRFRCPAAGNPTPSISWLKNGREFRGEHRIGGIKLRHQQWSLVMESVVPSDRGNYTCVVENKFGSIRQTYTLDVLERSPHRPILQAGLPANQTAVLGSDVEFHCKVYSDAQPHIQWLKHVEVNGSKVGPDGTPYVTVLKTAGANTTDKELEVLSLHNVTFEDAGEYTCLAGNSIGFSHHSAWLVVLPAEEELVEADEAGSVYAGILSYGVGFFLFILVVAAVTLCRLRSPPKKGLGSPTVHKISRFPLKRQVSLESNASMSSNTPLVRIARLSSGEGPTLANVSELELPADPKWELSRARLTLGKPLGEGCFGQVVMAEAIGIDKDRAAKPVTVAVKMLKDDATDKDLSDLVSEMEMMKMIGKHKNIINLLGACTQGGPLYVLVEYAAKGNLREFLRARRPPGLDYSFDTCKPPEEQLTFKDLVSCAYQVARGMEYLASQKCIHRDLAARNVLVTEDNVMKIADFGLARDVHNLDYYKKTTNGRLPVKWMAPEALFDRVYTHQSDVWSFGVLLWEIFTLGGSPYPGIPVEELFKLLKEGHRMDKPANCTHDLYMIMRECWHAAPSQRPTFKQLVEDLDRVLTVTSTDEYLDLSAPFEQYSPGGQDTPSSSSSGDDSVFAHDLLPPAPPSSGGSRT
Sequence of Fibroblast growth factor receptor 2 (Homo sapiens) (P21802 22-821 limits assumed): as the sequence (P21802 22-821 limits assumed) above

For `COc1cc(OC)c(Cl)c(NC(=O)N(C)c2cc(Nc3ccc(N4CCN(C(=O)C5CCN(c6ccc7c(c6)C(=O)N(C6CCC(=O)NC6=O)C7=O)CC5)CC4)cc3)ncn2)c1Cl` (configuration not stated), the result (in [1]; with SNU-16 [2]; in [9]; in [12]; in the data set with SNU-16 [19]) was Active. The result in data set [3], in [7] and in data set [8] was inactive. Moreover, the inhibition was 87% in data set [4] and 76% in data set [5]. Also, the Activity in [6] is 77%; in data set [13] it was “Non-Toxic”; in data set [14] it was “Non-Toxic”; in data set [15], “Non-Toxic”; in data set [16] it was “Non-Toxic”; in data set [17], “Non-Toxic”. Besides, the values for the IC50 (in the data set on BaF3; in data set [10]) were 139 nM and 29.1 nM, respectively. For the same molecule, the IC50 at 72 h in data set [11] was greater than 10000 nM. The inhibition in vivo at 20 mg/kg with SNU-16 [18] was 63.1%. Further, the Cmax in data set [20] is 655 ng/mL. The molecule further had an AUC(0-inf) in data set [21] of 387 ng·h/mL.

Source of the values: ChEMBL document CHEMBL5338796, “Discovery of a Selective and Orally Bioavailable FGFR2 Degrader for Treating Gastric Cancer” (J Med Chem, 2023).
